MOR-DOR ag = agonists of human mu-delta opioid receptor heterodimerization. cells, OPRM1-OPRD1 heterodimerization, luminescence. P35372+P41143. hit rate 0.3% among 340,000. activation, % at 9.3 µM; in the data active = activation above about 18%;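 also: 0% = vehicle-treated cells and 100% = reference agonist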
OPRM1-OPRD1 inv = mu-delta opioid heterodimer inverse agonism; AID 504357; inhibition, % at 9.3 µM; hit rate 0.21% among 340,000; cell-based MOR-DOR heterodimer luminescence; P35372+P41143; in the data active = inhibition above about 22%, passing the limit was not always enough;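 also: 0% = cells with DMSO and 100% = wells without cells with DMSO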
Hep lipid drop = hepatic lipid droplet formation modulation; AML12 mouse hepatocytes, oleate lipid droplets, BODIPY imaging; inhibition, % at 6.5 µM; hit rate 0.4% among 240,000; AID 1656;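 active = lipid droplet intensity inhibited by at least 50%, with more than 500 cells counted; inconclusive = wells with under 300 cells, treated as cytotoxic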
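Test system: AML12 mouse liver cells; schedule: overnight exposure; technique: high-content imaging of BODIPY-stained droplets and DAPI nuclei; read-out: % inhibition of corrected integrated BODIPY droplet signal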
HTR5A ag ctr = HTR5A agonism, opioid heterodimer counter-screen; HTR5A agonist assay, luminescence, cell-based; activation, % at 9.3 µM; hit rate 0.61% among 340,000; AID 504692; in the data active = activation mostly above about 9.5%, no sharp cut-off; inactive = mostly below about 7.6%;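 also: 0% = cells with vehicle only and 100% = reference agonist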
Target sequence (P47898 whole entry, looked up): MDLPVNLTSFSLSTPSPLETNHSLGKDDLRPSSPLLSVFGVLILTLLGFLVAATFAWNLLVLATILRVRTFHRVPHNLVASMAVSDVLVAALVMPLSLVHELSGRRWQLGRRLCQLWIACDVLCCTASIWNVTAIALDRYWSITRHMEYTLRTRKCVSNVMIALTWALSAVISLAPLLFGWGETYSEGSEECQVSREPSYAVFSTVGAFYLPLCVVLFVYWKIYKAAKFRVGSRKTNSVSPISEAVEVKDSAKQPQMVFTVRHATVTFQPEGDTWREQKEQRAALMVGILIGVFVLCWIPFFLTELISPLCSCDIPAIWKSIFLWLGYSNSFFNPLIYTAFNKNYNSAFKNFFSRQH
HTR5A inv ctr = inverse agonist of human HTR5A in OPRM1-OPRD1 counter-screen. HTR5A cell line, luminescence, inverse agonism. inhibition, % at 9.3 µM. hit rate 0.083% among 340,000. P47898. AID 504634; in the data active = inhibition mostly above about 23%, no sharp cut-off; inactive = mostly below about 18%;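 also: 0% = cells with DMSO and 100% = no-cell wells with DMSO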
An asterisk follows results filed as active; i = inactive; ? = inconclusive; . = no result given. Rows were chosen to be rich in hits. Some 1.4% of all compounds tested hit in one or more screens of this group.

SMILES | MOR-DOR ag | OPRM1-OPRD1 inv | Hep lipid drop | HTR5A ag ctr | HTR5A inv ctr
CCc1nn(CC(=O)N2CCCCCC2)c(=O)c2cc3ccccc3n12 | 0 | 0 | 4 | 1 | 11
O=C(CC1C[C@H](C(=O)N2CCCCC2)[C@@]2(CCc3ccccc3)c3[nH]c4ccccc4c3CCN2C1=O)NCCc1ccccn1 (stereo not given in full) | -2 | 8 | . | 0 | 0
CC(SC(=S)N(C)Cc1cccs1)C(=O)O (stereo not given) | -2 | 11 | -1 | 1 | -6
O=c1c(Cl)c(Cl)cnn1Cc1nnc(-c2ccc(Cl)cc2)o1 | 0 | 0 | -3 | -1 | 1
CC(C)CC1NC(=O)N(CC(=O)Nc2ccc3c(c2)OCCO3)C1=O (stereo not given) | -3 | 10 | . | 11* | -19
Cc1cc(C(=O)NNC(=O)Nc2ccc(Cl)cc2)no1 | . | . | -11 | . | .
Cc1ccc(/C=C2\CCC3=C2OC(N)=C(C#N)C3c2ccc(C)cc2)cc1 (stereo not given) | 1 | -5 | . | 3 | -24
COc1ccc2c(c1)[nH]c1c(Cl)ncnc12 | 2 | -11 | 13 | 12* | 9
COc1ccc(Br)cc1/C=C/C(=O)Nc1ccc(C)cc1 | 0 | 2 | -2 | 3 | 13
O=C1CCN(C(=O)Nc2cccc(Cl)c2)N1 | 0 | 2 | . | 11* | 18
CCc1nnc(NC(=O)c2nc(S(=O)(=O)Cc3cccc(C)c3)ncc2Cl)s1 | 1 | -6 | -32 | 9.1* | -34
C/C(=N\NC(=O)c1cccc(S(=O)(=O)N2CCCC2)c1)c1ccc(OCC(=O)N(C)C)cc1 | -4 | 18 | . | 5 | 5
CCOC(=O)c1csc(NC(=O)c2ccc(S(=O)(=O)N(CC)CC)cc2)n1 | 1 | -6 | 0 | 12* | -26
CCOc1ccc(NC(=O)C2CCN(S(=O)(=O)c3ccc4c(c3)NC(=O)C(C)S4)CC2)cc1 (stereo not given) | 0 | 2 | -8 | 10* | -10
Cc1ccc2nc(/C(C#N)=C\c3ccc([N+](=O)[O-])o3)[nH]c2c1 | 575* | i | . | 105* | -182
Cc1ccc(/C=N/NC(=O)c2cc3c(s2)CCCC3)o1 | 2 | -8 | . | 4 | -11
CCN(CC)CCNC(=O)c1ccc(NC(=O)c2cc(S(=O)(=O)N3CCCCC3)ccc2C)cc1 | -1 | 8 | . | 12* | -31
O=C(NCCc1ccncc1)Nc1ccccc1 | -3 | 13 | -13 | 13* | -5
CC(=O)N(C(C)=O)N1C(=O)c2cccc3c(N4CCOCC4)ccc(c23)C1=O | -3 | 15 | 4 | 11* | -30
C[C@H](CO)N1C[C@H](C)[C@@H](CN(C)S(=O)(=O)c2ccc(F)cc2)Oc2ccc(NC(=O)c3ccncc3)cc2C1=O | -2 | 14 | . | 9.5* | 4
COc1ccc(C(=O)O/N=C(\N)Cc2ccc(Cl)c(Cl)c2)cc1OC | 22* | -127 | 0 | 42* | -143
Cc1ccc(NS(=O)(=O)c2ccc(C(=O)NCCCN3CCCC3=O)cc2)cc1 | -1 | 3 | . | 2 | -6
CC1CCN(CCCn2c(=S)[nH]c3c(sc4ccc([N+](=O)[O-])cc43)c2=O)CC1 | 2 | -8 | -2 | 9.7* | -27
CCOC(=O)Nc1sc(C)c(C)c1C(=O)OCC | 7 | -35 | -26 | 13* | -7
O=C(CN1C2=NCCCN2c2ccccc21)c1ccc(Cl)cc1Cl | 3 | -16 | -5 | 0 | 0
O=C1CSC(c2cccnc2)N1Cc1ccc(Cl)c(Cl)c1 (stereo not given) | -3 | 12 | 1 | -2 | 5
COc1cc(C(=O)Nc2nc(-c3ccc(F)cc3)cs2)ccc1OCC(=O)N1CCOCC1 | 1 | -8 | 61* | 5 | -10
CCOC(=O)c1c(NC(=O)Nc2ccccc2)sc(C)c1C | 1 | -7 | . | 8 | -17
CC[C@]12c3[nH]c4cc(-c5ccco5)ccc4c3CCN1C(=O)[C@@H](CC(=O)NCc1ccco1)C[C@@H]2C(=O)N1CCN(C(=O)C2CC2)CC1 | -1 | 6 | . | 4.4* | -15
O=C1CC2c3ccccc3C1C1C(=O)N(CCc3ccccc3)C(=O)C21 (stereo not given) | 3 | -25 | 15 | 3 | -9
